From publication PMC2692502 (Journal of Antimicrobial Chemotherapy, 2009)
Like-named read-outs stand apart in the source and are kept apart here.

Experiments:
[1] = Study 2: safety and tolerability; assay type: in vivo, human
In short: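 Healthy adults (24 enrolled) were randomized 3:2:1 in a single-blind, placebo-controlled, parallel-group design. Groups received test compound 6 mg/kg, 4 mg/kg or placebo as a 2 min peripheral iv injection by syringe driver, once daily for 7 days. All subjects entered the safety analysis. The investigator graded AEs for relatedness (not, unlikely, possibly, probably) and severity. Tabulated AEs were possibly or probably related. Follow-up was 9–11 days after last dose.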

[2] = assay type: in vivo, human; settings: for AUC(0-t): AUC0–t, trapezoidal rule; for clearance: CL, healthy adult volunteers
In short: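 Healthy adult volunteers, randomized open-label two-period crossover: a single 6 mg/kg dose given as a 30 min iv infusion and as a 2 min iv injection, with a 5 day washout. Heparinized blood was drawn predose, immediately after dosing and up to 36 h after dosing ended. Total plasma drug was measured by HPLC (LLOQ 3 mg/L). Non-compartmental trapezoidal AUC was computed. The injection:infusion ratio (95% CI) came from ANOVA of log-transformed values.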

[3] = independent of the daptomycin concentration; cited from earlier work
[4] = cited from earlier work
[5] = Study 1: safety and tolerability; assay type: in vivo, human; settings: Study 1, 6 mg/kg
In short: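 Healthy adult volunteers in a randomized, open-label, single-dose, two-period crossover. Each received test compound 6 mg/kg as a 30 min iv infusion and as a 2 min peripheral iv injection by syringe driver, in random order, with a 5-day washout. The investigator graded AEs for relatedness (not, unlikely, possibly, probably related) and severity (mild/moderate/severe). Tabulated AEs were possibly or probably related. Follow-up was 1–11 days post-dose.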

[6] = Study 2, 6 mg/kg 2 min iv injection once daily for 7 days, n = 12
[7] = Study 1, 2 min iv injection relative to 30 min iv infusion, 6 mg/kg, ANOVA of log-transformed values, n = 15

CCCCCCCCCC(=O)N[C@@H](Cc1c[nH]c2ccccc12)C(=O)N[C@H](CC(N)=O)C(=O)N[C@@H](CC(=O)O)C(=O)N[C@@H]1C(=O)NCC(=O)N[C@@H](CCCN)C(=O)N[C@@H](CC(=O)O)C(=O)N[C@H](C)C(=O)N[C@@H](CC(=O)O)C(=O)NCC(=O)N[C@H](CO)C(=O)N[C@@H]([C@H](C)CC(=O)O)C(=O)N[C@@H](CC(=O)c2ccccc2N)C(=O)O[C@@H]1C [daptomycin]
Subjects with related adverse event: Infections and infestations [1, 6]: 0 n (%) | Subjects with related adverse event: Nervous system disorders [1, 6]: 3 (25) n (%) | Subjects with related adverse event: dizziness [1, 6]: 1 (8) n (%) | Subjects with related adverse event: dizziness postural [1, 6]: 1 (8) n (%) | Subjects with related adverse event: flatulence [1, 6]: 0 n (%) | Subjects with related adverse event: headache [1, 6]: 1 (8) n (%) | Subjects with related adverse event: lethargy [1, 6]: 0 n (%) | Subjects with related adverse event: nausea [1, 6]: 0 n (%) | Subjects with related adverse event: pain in extremity [1, 6]: 0 n (%) | Subjects with related adverse event: paraesthesia [1, 6]: 0 n (%) | Subjects with related adverse event: upper respiratory tract infection [1, 6]: 0 n (%) | subjects with erythema (local injection-site reaction) [1, 6]: two subjects | time to resolution of local injection-site reactions ([1]; Study 2, 2 min iv injection, reactions generally mild and transient): ≤ 1 h | serious or other significant AEs ([1]; Study 2, multiple-dose, 24 subjects enrolled (placebo included)): no serious or other significant AEs | 95% CI for the ratio of the geometric means, AUC0–t [2, 7]: 0.8709–1.0055 | 95% CI for the ratio of the geometric means, AUC0–∞ [2, 7]: 0.9007–1.0117 | 95% CI for the ratio of the geometric means, Cmax [2, 7]: 0.9588–1.1719 | t1/2 ([2]; Study 1, single 6 mg/kg dose, 30 min iv infusion, plasma, HPLC, non-compartmental, harmonic mean (SD), n = 15, SD): 8.7 (0.9) h | AUC(0-t) ([2]; both, human, plasma, iv, 6 mg/kg, Study 1, single 6 mg/kg dose, 2 min iv injection, HPLC, arithmetic mean (SD), n = 15, not dose-normalized, SD): 626 µg·h/mL | AUC(0-t) ([2]; both, human, plasma, iv, 6 mg/kg, Study 1, single 6 mg/kg dose, 30 min iv infusion, HPLC, arithmetic mean (SD), n = 15, not dose-normalized, SD): 670 µg·h/mL | AUC(0-inf) ([2]; both, human, plasma, iv, 6 mg/kg, AUC0–∞, Study 1, single 6 mg/kg dose, 2 min iv injection, HPLC, arithmetic mean (SD), n = 15, not dose-normalized, SD): 691 µg·h/mL | clearance ([2]; both, human, plasma, iv, 6 mg/kg, Study 1, single 6 mg/kg dose, 2 min iv injection, HPLC, non-compartmental, arithmetic mean (SD), n = 15, SD): 0.148 mL/min/kg | clearance ([2]; both, human, plasma, iv, 6 mg/kg, Study 1, single 6 mg/kg dose, 30 min iv infusion, HPLC, non-compartmental, arithmetic mean (SD), n = 15, SD): 0.138 mL/min/kg | Cmax ([2]; both, human, plasma, iv, 6 mg/kg, Cmax, Study 1, single 6 mg/kg dose, 30 min iv infusion, HPLC, arithmetic mean (SD), n = 15, not dose-normalized, SD): 88.4 µg/mL | Vd ([2]; both, human, plasma, iv, 6 mg/kg, SD): 0.113 L/kg | protein bound [3]: 90–93% | steady state reached by ([4]; 30 min iv infusion, independent of dose): ≤ 3 days | volume of distribution (V) ([4]; average): ~0.1 L/kg | local tolerability reaction: mild tenderness ([5]; 2 min iv injection group): one subject | Subjects with at least one adverse event possibly or probably related to study drug: Any adverse event ([5]; 2 min iv injection, n = 16): 4 (25) n (%) | Subjects with related adverse event: Gastrointestinal disorders ([5]; 2 min iv injection, n = 16): 1 (6) n (%) | Subjects with related adverse event: Infections and infestations ([5]; 2 min iv injection, n = 16): 1 (6) n (%) | Subjects with related adverse event: Nervous system disorders ([5]; 2 min iv injection, n = 16): 1 (6) n (%) | Subjects with related adverse event: fatigue ([5]; 2 min iv injection, n = 16): 1 (6) n (%) | Subjects with related adverse event: headache ([5]; 2 min iv injection, n = 16): 1 (6) n (%) | Subjects with related adverse event: nausea ([5]; 2 min iv injection, n = 16): 1 (6) n (%) | Subjects with related adverse event: urinary tract infection ([5]; 2 min iv injection, n = 16): 1 (6) n (%) | local tolerability reaction: mild tenderness ([5]; 30 min iv infusion group): two subjects | local tolerability reaction: pain ([5]; 30 min iv infusion group): one subject | Subjects with at least one adverse event possibly or probably related to study drug: Any adverse event ([5]; 30 min iv infusion, n = 15): 2 (13) n (%) | Subjects with related adverse event: Gastrointestinal disorders ([5]; 30 min iv infusion, n = 15): 0 n (%) | Subjects with related adverse event: Infections and infestations ([5]; 30 min iv infusion, n = 15): 2 (13) n (%) | Subjects with related adverse event: Nervous system disorders ([5]; 30 min iv infusion, n = 15): 0 n (%) | Subjects with related adverse event: fatigue ([5]; 30 min iv infusion, n = 15): 0 n (%) | Subjects with related adverse event: headache ([5]; 30 min iv infusion, n = 15): 0 n (%) | Subjects with related adverse event: nausea ([5]; 30 min iv infusion, n = 15): 0 n (%) | Subjects with related adverse event: urinary tract infection ([5]; 30 min iv infusion, n = 15): 2 (13) n (%) | serious or severe AEs or deaths ([5]; both regimens): no serious or severe AEs or deaths were reported | tolerability ([5]; both regimens): well tolerated | total AEs reported ([5]; both regimens, 16 subjects): 21 | AEs of mild severity ([5]; both regimens, of 21 AEs): Nineteen
